From ChEMBL document CHEMBL4052792, “3-Hydroxykynurenine, a Tryptophan Metabolite Generated during the Infection, Is Active Against Trypanosoma cruzi” (ACS Med Chem Lett, 2017)
Activity calls are given as the source filed them. The calls are words filed in the database; no cut-off is given here.

Key:
Trypanosoma cruzi [1] = assay: Trypanocidal activity against Trypanosoma cruzi Tulahuen trypomastigotes infected in mouse whole blood assessed as viable trypomastigote cells at 20 uM after 96 hrs by trypan blue assay relative to control; assay type: functional
Summary of the method: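 Trypomastigotes were exposed to 20 μM in 100% whole blood at 37 °C. Viable parasites were counted after 24, 48, 72 and 96 h. Results are means ± SD of three independent experiments.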

Trypanosoma cruzi [2] = assay: Induction of mitochondrial membrane depolarization in Trypanosoma cruzi Tulahuen trypomastigotes at 8000 uM after 24 hrs by Rh123/propidium iodide staining-based flow cytometric analysis (reference value: 3.25 +/- 1.66%); assay type: functional
Summary of the method: (§1)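 Trypomastigotes were treated with 3-HK for 24 h at 37 °C, then incubated with PI plus Rh123. Rh123 fluorescence was read by flow cytometry in PI-negative (live) parasites. The depolarized fraction was taken as the low-fluorescence M2 population. Index of variation = (treated median − control median)/control median. Three experiments were run.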

Trypanosoma cruzi [3] = assay: Induction of mitochondrial membrane potential reduction in Trypanosoma cruzi Tulahuen trypomastigotes up to 4000 uM after 24 hrs by Rh123/propidium iodide staining-based flow cytometric analysis (reference value: 3.25 +/- 1.66%); assay type: functional; set-up: scale not given: the % may be the effect or the level left; summary of the method: as §1
Trypanosoma cruzi [4] = assay: Induction of mitochondrial membrane potential in Trypanosoma cruzi Tulahuen trypomastigotes at 10 mM after 24 hrs by Rh123/PI staining-based flow cytometric analysis (reference value: 3.25 +/- 1.66%); assay type: functional; summary of the method: as §1
Trypanosoma cruzi [5] = assay: Trypanocidal activity against Trypanosoma cruzi Tulahuen amastigotes infected in BALB/C mouse bone marrow derived macrophages assessed as decrease in parasite infected macrophages at 200 uM after 72 hrs by immunofluorescence assay; assay type: functional
Summary of the method: (§2)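 Macrophages were infected with trypomastigotes and treated with 3-HK for 24 h. Immunofluorescence counts were made at 72 h post-infection. Intracellular parasites per 200 cells were expressed relative to medium-treated cultures, and infected cells were counted among 200 macrophages. Data are means ± SD of four independent experiments.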

Trypanosoma cruzi [6] = assay: (§3) Trypanocidal activity against Trypanosoma cruzi Tulahuen amastigotes infected in BALB/C mouse bone marrow derived macrophages assessed as parasite infected macrophages at 2 uM treated for 24 hrs followed by compound washout measured after 48 hrs by immunofluorescence assay (reference value: 26.84 +/- 7.81%); assay type: functional
Trypanosoma cruzi [7] = assay: as §3, with “at 800” for “at 2”; assay type: functional
Trypanosoma cruzi [8] = assay: Trypanocidal activity against Trypanosoma cruzi Tulahuen amastigotes infected in BALB/C mouse bone marrow derived macrophages assessed as endocytic index at 20 uM treated for 24 hrs followed by compound washout measured after 48 hrs by immunofluorescence assay (reference value: 213.66 +/- 58.79); assay type: functional
Trypanosoma cruzi [9] = assay: Trypanocidal activity against Trypanosoma cruzi Tulahuen amastigotes infected in BALB/C mouse bone marrow derived macrophages assessed as endocytic index at 400 uM treated for 24 hrs followed by compound washout measured after 48 hrs by immunofluorescence assay (reference value: 213.66 +/- 58.79); assay type: functional
Trypanosoma cruzi [10] = assay: Trypanocidal activity against Trypanosoma cruzi Tulahuen amastigotes infected in BALB/C mouse bone marrow derived macrophages assessed as endocytic index at 1200 uM treated for 24 hrs followed by compound washout measured after 48 hrs by immunofluorescence assay (reference value: 213.66 +/- 58.79); assay type: functional
Trypanosoma cruzi [11] = assay: Trypanocidal activity against Trypanosoma cruzi Tulahuen amastigotes infected in BALB/C mouse bone marrow derived macrophages assessed as endocytic index at 1800 uM treated for 24 hrs followed by compound washout measured after 48 hrs by immunofluorescence assay (reference value: 213.66 +/- 58.79); assay type: functional
Trypanosoma cruzi [12] = assay: Trypanocidal activity against Trypanosoma cruzi Tulahuen amastigotes infected in BALB/C mouse bone marrow derived macrophages assessed as endocytic index at 2000 uM treated for 24 hrs followed by compound washout measured after 48 hrs by immunofluorescence assay (reference value: 213.66 +/- 58.79); assay type: functional
Trypanosoma cruzi [13] = assay: Trypanocidal activity against Trypanosoma cruzi Tulahuen amastigotes infected in BALB/C mouse bone marrow derived macrophages assessed as reduction in parasite infected macrophages at 0.2 uM after 72 hrs by immunofluorescence assay relative to control; assay type: functional
Trypanosoma cruzi [14] = assay: Trypanostatic activity against Trypanosoma cruzi Tulahuen amastigotes infected in BALB/C mouse bone marrow derived macrophages assessed as swollen mitochondrion at 20 uM after 24 hrs by transmission electron microscopic analysis; assay type: functional
Summary of the method: (§4)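 Bone marrow-derived macrophages were infected for 24 h, then exposed to 20 μM for 24 h or left untreated. Intracellular amastigote ultrastructure was examined by transmission electron microscopy, covering mitochondrion, nucleus, kinetoplast, flagellum, flagellar pocket, subpellicular microtubules and cytoplasmic structures.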

Trypanosoma cruzi [15] = assay: Trypanostatic activity against Trypanosoma cruzi Tulahuen amastigotes infected in BALB/C mouse bone marrow derived macrophages assessed as formation of low electrodense structures in parasite cytoplasm at 20 uM after 24 hrs by transmission electron microscopic analysis; assay type: functional; summary of the method: as §4
Trypanosoma cruzi [16] = assay: Trypanostatic activity against Trypanosoma cruzi Tulahuen amastigotes infected in BALB/C mouse bone marrow derived macrophages assessed as effect in subpelicullar microtubules at 20 uM after 24 hrs by transmission electron microscopic analysis; assay type: functional; summary of the method: as §4
Trypanosoma cruzi [17] = assay: Trypanostatic activity against Trypanosoma cruzi Tulahuen amastigotes infected in BALB/C mouse bone marrow derived macrophages assessed as effect on flagellar pocket at 20 uM after 24 hrs by transmission electron microscopic analysis; assay type: functional; summary of the method: as §4
[18] = Cytotoxicity against BALB/C mouse BMDM assessed as reduction in cell viability at 0.2 to 2000 uM after 24 hrs by trypan blue exclusion assay; assay type: cell-based
Summary of the method: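 Mammalian cells (human PBMC, Swan 71, Jurkat; bone marrow-derived macrophages; J774) were exposed to 3-HK at 0.2 to 2000 μM for 24 h. Viability was then scored by trypan blue exclusion.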

PBMC = assay: Cytotoxicity against human PBMC assessed as reduction in cell viability at 1200 to 2000 uM after 48 hrs by trypan blue exclusion assay; assay type: cell-based
Summary of the method: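 Human PBMC and Jurkat cells were treated for 48 h with a range of 3-HK concentrations or left untreated. Viable cells were counted under light microscopy by trypan blue exclusion. Data are means ± SD of four independent experiments.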

[19] = Induction of apoptosis in BALB/C mouse BMDM assessed as cells with hypodiploid DNA content at 2 uM after 24 hrs by FITC/propidium iodide staining based flow cytometric analysis (reference value: 29.9%); assay type: functional
[20] = Induction of apoptosis in BALB/C mouse BMDM assessed as cells with hypodiploid DNA content at 20 uM after 24 hrs by FITC/propidium iodide staining based flow cytometric analysis (reference value: 29.9%); assay type: functional
[21] = Induction of apoptosis in BALB/C mouse BMDM assessed as cells with hypodiploid DNA content at 10000 uM after 24 hrs by FITC/propidium iodide staining based flow cytometric analysis (reference value: 29.9%); assay type: functional
Enterococcus faecalis = assay: Antimicrobial activity against vancomycin-resistant Enterococcus faecalis NCTC12201 after 8 hrs; assay type: functional; settings: NCTC12201, 8 h
Trypanosoma cruzi [22] = assay: Trypanocidal activity against Trypanosoma cruzi Tulahuen amastigote forms infected in BALB/C mouse bone marrow derived macrophages assessed as decrease in parasite growth at 200 uM after 72 hrs by immunofluorescence assay; assay type: functional; summary of the method: as §2
Trypanosoma cruzi [23] = assay: Trypanocidal activity against Trypanosoma cruzi Tulahuen amastigotes infected in BALB/C mouse bone marrow derived macrophages assessed as reduction in endocytic index at 0.2 uM after 72 hrs by immunofluorescence assay relative to control; assay type: functional
Trypanosoma cruzi [24] = assay: Trypanocidal activity against Trypanosoma cruzi Tulahuen trypomastigotes infected in BALB/C mouse bone marrow derived macrophages assessed as induction of cell lysis at trypomastigote stage after 24 hrs

## Nc1c(O)cccc1C(=O)C[C@H](N)C(=O)O
Trypanosoma cruzi [1]
  Activity: 50%
Trypanosoma cruzi [2]
  Activity: 40.7%
Trypanosoma cruzi [3]
  Activity: 8 - 12%
Trypanosoma cruzi [4]
  Activity: 40%
Trypanosoma cruzi [5]
  Activity: Active
Trypanosoma cruzi [6]
  Activity: 12.4%
Trypanosoma cruzi [7]
  Activity: 15.1%
Trypanosoma cruzi [8]
  Activity: 51.74
Trypanosoma cruzi [9]
  Activity: 89.81
Trypanosoma cruzi [10]
  Activity: 106.06
Trypanosoma cruzi [11]
  Activity: 110.69
Trypanosoma cruzi [12]
  Activity: 104.34
Trypanosoma cruzi [13]
  inhibition at 0.2 µM: 59%
Trypanosoma cruzi [14]
  Activity: Active
Trypanosoma cruzi [15]
  Activity: Active
Trypanosoma cruzi [16]
  Activity: inactive
Trypanosoma cruzi [17]
  Activity: inactive
[18]
  Activity: Non-Toxic
PBMC
  Activity: Toxic
[19]
  Activity: 28.2%
[20]
  Activity: 25.9%
[21]
  Activity: 29.5%
Enterococcus faecalis
  IC50: 30 to 137 µM
Trypanosoma cruzi [22]
  Activity: Active
Trypanosoma cruzi [23]
  inhibition at 0.2 µM: 68%
Trypanosoma cruzi [24]
  IC50: 1200 µM
